Assays:
[1] = Adsorption on alum in pH 6.5 histidine buffer assessed as compound adsorbed at 1 mg/ml incubated for 1 hr by LC-MS analysis relative to control; format: physicochemical; settings: pH 6.5, 1 h
Method in brief: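 Compound dissolved in endotoxin-free water, then combined with Alhydrogel alum suspension and 100 mM histidine pH 6.5 stock; final 1 mg/mL compound, 3 mg/mL alum in 10 mM histidine, gently agitated 1 h at room temperature. Aliquot centrifuged 13 000 rpm 10 min; supernatant analysed by LCMS against nonadsorbed reference to give unbound fraction, bound fraction derived indirectly.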

[2] = Adsorption on alum in pH 6.5 histidine buffer assessed as compound adsorbed at 1 mg/ml incubated for 1 hr in presence of inorganic phosphate by LC-MS analysis; format: physicochemical; settings: pH 6.5, 1 h
[3] = target: T1, Toll-like receptor 7 (Homo sapiens, UniProt Q9NYK1); assay: Agonist activity at human TLR7 expressed in HEK293 cells incubated for 6 hrs by luciferase reporter gene assay; format: cell-based
T1 sequence (Q9NYK1 whole entry): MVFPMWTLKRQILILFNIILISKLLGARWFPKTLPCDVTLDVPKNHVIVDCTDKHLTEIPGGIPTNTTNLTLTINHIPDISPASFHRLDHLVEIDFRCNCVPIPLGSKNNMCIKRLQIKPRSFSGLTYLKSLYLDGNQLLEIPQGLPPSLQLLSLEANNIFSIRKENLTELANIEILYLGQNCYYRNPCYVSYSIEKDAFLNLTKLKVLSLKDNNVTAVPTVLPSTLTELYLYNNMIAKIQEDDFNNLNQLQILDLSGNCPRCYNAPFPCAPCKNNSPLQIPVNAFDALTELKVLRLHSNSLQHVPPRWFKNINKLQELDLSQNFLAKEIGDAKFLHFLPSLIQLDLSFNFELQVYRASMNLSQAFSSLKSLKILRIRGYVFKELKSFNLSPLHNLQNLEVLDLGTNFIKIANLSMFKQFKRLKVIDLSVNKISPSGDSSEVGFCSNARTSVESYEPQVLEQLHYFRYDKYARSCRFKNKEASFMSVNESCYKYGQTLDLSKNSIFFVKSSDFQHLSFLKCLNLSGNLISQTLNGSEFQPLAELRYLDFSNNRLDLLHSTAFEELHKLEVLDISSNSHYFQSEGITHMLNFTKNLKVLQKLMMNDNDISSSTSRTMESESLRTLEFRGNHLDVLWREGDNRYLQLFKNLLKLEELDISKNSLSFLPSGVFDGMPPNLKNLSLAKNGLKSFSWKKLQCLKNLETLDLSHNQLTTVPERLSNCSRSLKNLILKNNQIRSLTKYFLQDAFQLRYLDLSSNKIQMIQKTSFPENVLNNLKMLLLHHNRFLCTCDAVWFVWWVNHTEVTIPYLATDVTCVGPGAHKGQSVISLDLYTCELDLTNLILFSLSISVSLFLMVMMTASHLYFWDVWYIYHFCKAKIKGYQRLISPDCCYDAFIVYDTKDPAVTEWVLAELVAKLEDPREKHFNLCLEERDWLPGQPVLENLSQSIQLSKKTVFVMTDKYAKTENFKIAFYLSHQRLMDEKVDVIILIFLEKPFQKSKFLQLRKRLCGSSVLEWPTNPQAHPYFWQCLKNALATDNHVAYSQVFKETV
Method in brief: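 HEK293 stably carrying NF-κB-firefly luciferase reporter plus human TLR7 (best resiquimod-responding clone), maintained under puromycin/blasticidin. 25 000 cells per well in DMEM with 3% FCS.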

[4] = target: T2, Toll-like receptor 8 (Homo sapiens) (UniProt Q9NR97); assay: Agonist activity at human TLR8 expressed in HEK293 cells up to 30 uM incubated for 6 hrs by luciferase reporter gene assay relative to resiquimod; format: cell-based
T2 sequence (whole entry): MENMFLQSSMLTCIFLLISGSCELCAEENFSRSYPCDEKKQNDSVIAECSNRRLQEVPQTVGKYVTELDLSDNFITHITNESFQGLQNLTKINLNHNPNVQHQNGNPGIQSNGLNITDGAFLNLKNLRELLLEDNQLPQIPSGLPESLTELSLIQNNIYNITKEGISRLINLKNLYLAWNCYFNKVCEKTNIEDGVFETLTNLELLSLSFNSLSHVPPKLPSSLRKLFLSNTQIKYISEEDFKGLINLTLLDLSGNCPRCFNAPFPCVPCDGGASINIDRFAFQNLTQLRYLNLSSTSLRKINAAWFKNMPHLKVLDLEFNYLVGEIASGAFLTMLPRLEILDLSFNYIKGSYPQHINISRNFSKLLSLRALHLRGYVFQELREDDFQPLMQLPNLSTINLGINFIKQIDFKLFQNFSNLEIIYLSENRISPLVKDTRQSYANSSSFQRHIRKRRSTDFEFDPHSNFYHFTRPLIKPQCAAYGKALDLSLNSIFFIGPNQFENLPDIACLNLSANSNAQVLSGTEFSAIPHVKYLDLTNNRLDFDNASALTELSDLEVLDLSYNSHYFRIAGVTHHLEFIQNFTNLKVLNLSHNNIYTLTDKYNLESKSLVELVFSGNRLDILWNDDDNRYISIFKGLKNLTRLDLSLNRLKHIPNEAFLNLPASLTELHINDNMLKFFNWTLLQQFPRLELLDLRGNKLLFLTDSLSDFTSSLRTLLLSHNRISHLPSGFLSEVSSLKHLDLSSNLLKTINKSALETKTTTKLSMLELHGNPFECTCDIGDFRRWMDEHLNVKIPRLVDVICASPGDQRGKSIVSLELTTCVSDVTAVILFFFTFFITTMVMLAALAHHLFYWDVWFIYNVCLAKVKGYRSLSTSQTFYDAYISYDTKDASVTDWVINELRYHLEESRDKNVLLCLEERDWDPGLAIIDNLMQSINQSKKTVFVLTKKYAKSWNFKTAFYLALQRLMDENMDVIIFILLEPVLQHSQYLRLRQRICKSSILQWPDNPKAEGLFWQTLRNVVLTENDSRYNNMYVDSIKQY

SMILES	Activity [1]	Activity [2]	EC50 [3] [nM]	Activity [4] [%]
Cc1cc(OCCCC(F)(F)P(=O)(O)O)ccc1CCc1cnc2c(N)nc3cc(CCC(=O)O)ccc3c2c1	95%	Not Active	240	< 5
Cc1ccc2c(c1)nc(N)c1ncc(CCc3ccc(OCCCP(=O)(O)O)cc3C)cc12	ND(Insoluble)		230	< 5
Cc1cc(OCCOCCOCCP(=O)(O)O)ccc1CCc1cnc2c(N)nc3cc(CCC(=O)O)ccc3c2c1	97%	Not Active	350	< 5

The remaining lines, values ahead:

Activity [1]	Activity [2]	EC50 [3] [nM]	Activity [4] [%]	SMILES
98%	Not Active	1200	< 5	Cc1ccc2c(c1)nc(N)c1ncc(CCc3ccc(OCCOCCOCCC(F)(F)P(=O)(O)O)cc3C)cc12
97%	Not Active	39	< 5	Cc1cc(OCCOCCOCCC(F)(F)P(=O)(O)O)ccc1CCc1cnc2c(N)nc3cc(CCC(=O)O)ccc3c2c1

From ChEMBL document CHEMBL3826928, “Incorporation of Phosphonate into Benzonaphthyridine Toll-like Receptor 7 Agonists for Adsorption to Aluminum Hydroxide” (J Med Chem, 2016)
